How the values were obtained:
Format in all cases: functional
Amaranthus retroflexus [1] = test: Herbicidal activity against Amaranthus retroflexus assessed as inhibition of herb growth at 1.5 kg/ha during preemergence treatment protocol; details: pre-emergence, read-out: GI
Digitaria sanguinalis [2] = test: Herbicidal activity against hairy Digitaria sanguinalis (hairy crabgrass) assessed as inhibition of herb growth at 1.5 kg/ha during postemergence treatment protocol; details: post-emergence, read-out: GI
Medicago sativa [3] = test: Herbicidal activity against Medicago sativa (alfalfa) assessed as inhibition of herb growth at 1.5 kg/ha during postemergence treatment protocol; details: post-emergence, read-out: GI
Amaranthus retroflexus [4] = test: Herbicidal activity against Amaranthus retroflexus assessed as inhibition of herb growth at 1.5 kg/ha during postemergence treatment protocol; details: post-emergence, read-out: GI
Brassica napus [5] = test: Herbicidal activity against Brassica napus (oilseed rape) assessed as inhibition of herb growth at 1.5 kg/ha during postemergence treatment protocol; details: post-emergence, read-out: GI
Spinacia oleracea = test: Inhibition of photosynthetic electron transport in Spinacia oleracea (spinach)isolated chloroplasts assessed as inhibition of Hill reaction
Summary of the method: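 Chloroplasts from fresh spinach leaves, homogenised in ice-cold pH 7.8 buffer (0.4 M sucrose, 10 mM NaCl, 50 mM Tris-HCl), spun 3 min 120g then 5 min 1000g at 4 °C. Reaction buffer 350 mM NaCl, 10 mM Tris-HCl pH 7.8 with DCPIP; 2 min light (360 µmol m^-2 s^-1), DCPIP reduction at 620 nm. Compounds 0.01 mg/L–0.3 mg/mL in […]/water, ≥triplicate; IC50 by log-linear regression.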

Digitaria sanguinalis [6] = test: Herbicidal activity against hairy Digitaria sanguinalis (hairy crabgrass) assessed as inhibition of herb growth at 1.5 kg/ha during preemergence treatment protocol; details: pre-emergence, read-out: GI
Medicago sativa [7] = test: Herbicidal activity against Medicago sativa (alfalfa) assessed as inhibition of herb growth at 1.5 kg/ha during preemergence treatment protocol; details: pre-emergence, read-out: GI
Brassica napus [8] = test: Herbicidal activity against Brassica napus (oilseed rape) assessed as inhibition of herb growth at 1.5 kg/ha during preemergence treatment protocol; details: pre-emergence, read-out: GI
[9] = Spinacia oleracea, read-out: pIC50 (converted)

Structure (SMILES): CCOCCOC(=O)/C(C#N)=C(\NCc1ccc(Br)nc1)SC
- inhibition of growth at 1500 g/ha (Amaranthus retroflexus [1]): 91.9%
- inhibition of growth at 1500 g/ha (Digitaria sanguinalis [2]): 60%
- inhibition of growth at 1500 g/ha (Medicago sativa [3]): 59.9%
- inhibition of growth at 1500 g/ha (Amaranthus retroflexus [4]): 100%
- inhibition of growth at 1500 g/ha (Brassica napus [5]): 100%
- IC50 (Spinacia oleracea): 0.084 ppm
- IC50 (Spinacia oleracea; [9]): 83.2 nM
- inhibition of growth at 1500 g/ha (Digitaria sanguinalis [6]): 0%
- inhibition of growth at 1500 g/ha (Medicago sativa [7]): 12%
- inhibition of growth at 1500 g/ha (Brassica napus [8]): 23.9%

Structure (SMILES): CCOCCOC(=O)/C(C#N)=C(/CC)NCc1ccc(Br)nc1
- inhibition of growth at 1500 g/ha (Amaranthus retroflexus [1]): 21.6%
- inhibition of growth at 1500 g/ha (Digitaria sanguinalis [2]): 95.2%
- inhibition of growth at 1500 g/ha (Medicago sativa [3]): 77.8%
- inhibition of growth at 1500 g/ha (Amaranthus retroflexus [4]): 100%
- inhibition of growth at 1500 g/ha (Brassica napus [5]): 100%
- IC50 (Spinacia oleracea): 0.335 ppm
- IC50 (Spinacia oleracea; [9]): 339 nM
- inhibition of growth at 1500 g/ha (Digitaria sanguinalis [6]): 18.8%
- inhibition of growth at 1500 g/ha (Medicago sativa [7]): 28.8%
- inhibition of growth at 1500 g/ha (Brassica napus [8]): 71.9%

Structure (SMILES): CCOCCOC(=O)/C(C#N)=C(\NCc1ccc(Br)nc1)C(C)C
- inhibition of growth at 1500 g/ha (Amaranthus retroflexus [1]): 48.6%
- inhibition of growth at 1500 g/ha (Digitaria sanguinalis [2]): 42.4%
- inhibition of growth at 1500 g/ha (Medicago sativa [3]): 32.1%
- inhibition of growth at 1500 g/ha (Amaranthus retroflexus [4]): 97.8%
- inhibition of growth at 1500 g/ha (Brassica napus [5]): 100%
- IC50 (Spinacia oleracea): 0.099 ppm
- IC50 (Spinacia oleracea; [9]): 100 nM
- inhibition of growth at 1500 g/ha (Digitaria sanguinalis [6]): 16.8%
- inhibition of growth at 1500 g/ha (Medicago sativa [7]): 0%
- inhibition of growth at 1500 g/ha (Brassica napus [8]): 68.7%

Structure (SMILES): CCOCCOC(=O)/C(C#N)=C(\NCc1ccc(N(C)C)nc1)SC
- inhibition of growth at 1500 g/ha (Amaranthus retroflexus [1]): 13.5%
- inhibition of growth at 1500 g/ha (Digitaria sanguinalis [2]): 45.6%
- inhibition of growth at 1500 g/ha (Medicago sativa [3]): 51.6%
- inhibition of growth at 1500 g/ha (Amaranthus retroflexus [4]): 80.9%
- inhibition of growth at 1500 g/ha (Brassica napus [5]): 100%
- IC50 (Spinacia oleracea): 0.292 ppm
- IC50 (Spinacia oleracea; [9]): 295 nM
- inhibition of growth at 1500 g/ha (Digitaria sanguinalis [6]): 28.7%
- inhibition of growth at 1500 g/ha (Medicago sativa [7]): 0%
- inhibition of growth at 1500 g/ha (Brassica napus [8]): 37.4%

Structure (SMILES): CCOCCOC(=O)/C(C#N)=C(\NCc1ccc(N(C)C)nc1)C(C)C
- inhibition of growth at 1500 g/ha (Amaranthus retroflexus [1]): 75.7%
- inhibition of growth at 1500 g/ha (Digitaria sanguinalis [2]): 88%
- inhibition of growth at 1500 g/ha (Medicago sativa [3]): 58.3%
- inhibition of growth at 1500 g/ha (Amaranthus retroflexus [4]): 100%
- inhibition of growth at 1500 g/ha (Brassica napus [5]): 100%
- IC50 (Spinacia oleracea): 0.086 ppm
- IC50 (Spinacia oleracea; [9]): 85.1 nM
- inhibition of growth at 1500 g/ha (Digitaria sanguinalis [6]): 52.5%
- inhibition of growth at 1500 g/ha (Medicago sativa [7]): 27.9%
- inhibition of growth at 1500 g/ha (Brassica napus [8]): 29.3%

Structure (SMILES): CCOCCOC(=O)/C(C#N)=C(\NCc1ccc(OCC(F)(F)F)nc1)SC
- inhibition of growth at 1500 g/ha (Amaranthus retroflexus [1]): 0%
- inhibition of growth at 1500 g/ha (Digitaria sanguinalis [2]): 100%
- inhibition of growth at 1500 g/ha (Medicago sativa [3]): 54.2%
- inhibition of growth at 1500 g/ha (Amaranthus retroflexus [4]): 100%
- inhibition of growth at 1500 g/ha (Brassica napus [5]): 100%
- IC50 (Spinacia oleracea): 0.048 ppm
- IC50 (Spinacia oleracea; [9]): 47.9 nM
- inhibition of growth at 1500 g/ha (Digitaria sanguinalis [6]): 0%
- inhibition of growth at 1500 g/ha (Medicago sativa [7]): 0%
- inhibition of growth at 1500 g/ha (Brassica napus [8]): 10%

Structure (SMILES): CCOCCOC(=O)/C(C#N)=C(\NCc1cnc(Cl)s1)C(C)C
- inhibition of growth at 1500 g/ha (Amaranthus retroflexus [1]): 67.6%
- inhibition of growth at 1500 g/ha (Digitaria sanguinalis [2]): 45.6%
- inhibition of growth at 1500 g/ha (Medicago sativa [3]): 37.1%
- inhibition of growth at 1500 g/ha (Amaranthus retroflexus [4]): 100%
- inhibition of growth at 1500 g/ha (Brassica napus [5]): 100%
- IC50 (Spinacia oleracea): 0.161 ppm
- IC50 (Spinacia oleracea; [9]): 162 nM
- inhibition of growth at 1500 g/ha (Digitaria sanguinalis [6]): 28.7%
- inhibition of growth at 1500 g/ha (Medicago sativa [7]): 15.7%
- inhibition of growth at 1500 g/ha (Brassica napus [8]): 70.3%

Structure (SMILES): CCOCCOC(=O)/C(C#N)=C(\NCc1cnc(Br)s1)SC
- inhibition of growth at 1500 g/ha (Amaranthus retroflexus [1]): 29.7%
- inhibition of growth at 1500 g/ha (Digitaria sanguinalis [2]): 36%
- inhibition of growth at 1500 g/ha (Medicago sativa [3]): 26.8%
- inhibition of growth at 1500 g/ha (Amaranthus retroflexus [4]): 88%
- inhibition of growth at 1500 g/ha (Brassica napus [5]): 100%
- IC50 (Spinacia oleracea): 0.102 ppm
- IC50 (Spinacia oleracea; [9]): 102 nM
- inhibition of growth at 1500 g/ha (Digitaria sanguinalis [6]): 8.9%
- inhibition of growth at 1500 g/ha (Medicago sativa [7]): 8.2%
- inhibition of growth at 1500 g/ha (Brassica napus [8]): 28.7%

Structure (SMILES): CCOCCOC(=O)/C(C#N)=C(\NCc1ccc(Cl)cc1)C(C)C
- inhibition of growth at 1500 g/ha (Amaranthus retroflexus [1]): 40.5%
- inhibition of growth at 1500 g/ha (Digitaria sanguinalis [2]): 46.4%
- inhibition of growth at 1500 g/ha (Medicago sativa [3]): 68.9%
- inhibition of growth at 1500 g/ha (Amaranthus retroflexus [4]): 100%
- inhibition of growth at 1500 g/ha (Brassica napus [5]): 100%
- IC50 (Spinacia oleracea): 0.043 ppm
- IC50 (Spinacia oleracea; [9]): 42.7 nM
- inhibition of growth at 1500 g/ha (Digitaria sanguinalis [6]): 12.9%
- inhibition of growth at 1500 g/ha (Medicago sativa [7]): 0%
- inhibition of growth at 1500 g/ha (Brassica napus [8]): 4.4%

Structure (SMILES): CCOCCOC(=O)/C(C#N)=C(\NCc1ccc(Cl)cc1)SC
- inhibition of growth at 1500 g/ha (Amaranthus retroflexus [1]): 59.4%
- inhibition of growth at 1500 g/ha (Digitaria sanguinalis [2]): 31.2%
- inhibition of growth at 1500 g/ha (Medicago sativa [3]): 12.9%
- inhibition of growth at 1500 g/ha (Amaranthus retroflexus [4]): 100%
- inhibition of growth at 1500 g/ha (Brassica napus [5]): 100%
- IC50 (Spinacia oleracea): 0.026 ppm
- IC50 (Spinacia oleracea; [9]): 25.7 nM
- inhibition of growth at 1500 g/ha (Digitaria sanguinalis [6]): 24.8%
- inhibition of growth at 1500 g/ha (Medicago sativa [7]): 0%
- inhibition of growth at 1500 g/ha (Brassica napus [8]): 24.9%

Structure (SMILES): CCOCCOC(=O)/C(C#N)=C(\NCc1ccc(Cl)nc1)SC
- inhibition of growth at 1500 g/ha (Amaranthus retroflexus [1]): 13.7%
- inhibition of growth at 1500 g/ha (Digitaria sanguinalis [2]): 89.9%
- inhibition of growth at 1500 g/ha (Medicago sativa [3]): 41.3%
- inhibition of growth at 1500 g/ha (Amaranthus retroflexus [4]): 100%
- inhibition of growth at 1500 g/ha (Brassica napus [5]): 100%
- IC50 (Spinacia oleracea): 0.167 ppm
- IC50 (Spinacia oleracea; [9]): 166 nM
- inhibition of growth at 1500 g/ha (Digitaria sanguinalis [6]): 18.6%
- inhibition of growth at 1500 g/ha (Medicago sativa [7]): 1.5%
- inhibition of growth at 1500 g/ha (Brassica napus [8]): 68.9%

Reference: ChEMBL document CHEMBL3045046, “Synthesis, herbicidal activities, and 3D-QSAR of 2-cyanoacrylates containing aromatic methylamine moieties” (J Agric Food Chem, 2008)
